# Test results taken from ChEMBL document CHEMBL2331324, “Synthesis and biological evaluation of guanidino analogues of roscovitine” (Eur J Med Chem, 2013).
# Tests used:
# [1] = biological target: Inhibitor of nuclear factor kappa-B kinase subunit beta (Homo sapiens) (UniProt O14920); experiment: Inhibition of recombinant IKKbeta (unknown origin) assessed as residual activity using [gamma-33P]ATP as substrate at 1 uM
# In short: (§1)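 Recombinant kinase panel screened at 1 µM in duplicate. Reactions started with [γ-33P]ATP (800 cpm/pmol) at 5, 20 or 50 µM, chosen to sit at or below each enzyme's ATP Km. Stopped with phosphoric acid and spotted onto P81 filters. Result given as residual kinase activity.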
# [2] = biological target: Dual specificity mitogen-activated protein kinase kinase 1 (Homo sapiens) (UniProt Q02750); experiment: Inhibition of recombinant MKK1 (unknown origin) assessed as residual activity using [gamma-33P]ATP as substrate at 1 uM
# Chain of Dual specificity mitogen-activated protein kinase kinase 1 (Homo sapiens) (Q02750 whole entry): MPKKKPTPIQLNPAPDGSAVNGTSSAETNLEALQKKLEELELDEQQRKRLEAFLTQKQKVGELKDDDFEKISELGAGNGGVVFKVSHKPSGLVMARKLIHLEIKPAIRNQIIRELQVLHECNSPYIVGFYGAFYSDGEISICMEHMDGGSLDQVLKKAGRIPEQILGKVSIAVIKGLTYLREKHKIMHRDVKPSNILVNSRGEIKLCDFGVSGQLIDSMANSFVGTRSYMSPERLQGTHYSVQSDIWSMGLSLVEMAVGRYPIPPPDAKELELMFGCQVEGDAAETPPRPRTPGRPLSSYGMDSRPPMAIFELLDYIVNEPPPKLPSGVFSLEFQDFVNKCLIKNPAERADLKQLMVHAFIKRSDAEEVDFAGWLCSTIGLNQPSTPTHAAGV
# In short: (§2)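 Selectivity panel run under previously published conditions. Screened at 1 μM in duplicate. Reactions started with [γ-33P]ATP (800 cpm/pmol) at 5, 20 or 50 μM, chosen to be at or below each enzyme's ATP Km. Stopped with phosphoric acid, spotted onto P81 filters. Result expressed as residual kinase activity.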
# [3] = biological target: Serine/threonine-protein kinase N2 (Homo sapiens) (UniProt Q16513); experiment: Inhibition of recombinant PRK2 (unknown origin) assessed as residual activity using [gamma-33P]ATP as substrate at 1 uM; in short: as §2
# [4] = biological target: Serine/threonine-protein kinase PAK 2 (Homo sapiens) (UniProt Q13177); experiment: Inhibition of recombinant PAK2 (unknown origin) assessed as residual activity using [gamma-33P]ATP as substrate at 1 uM; in short: as §2
# Homo sapiens = species: Homo sapiens; experiment: Inhibition of recombinant CK1 (unknown origin) assessed as residual activity using [gamma-33P]ATP as substrate at 1 uM; in short: as §1
# [5] = biological target: Dual specificity tyrosine-phosphorylation-regulated kinase 1A (Homo sapiens) (UniProt Q13627); experiment: Inhibition of recombinant DYRK1A (unknown origin) assessed as residual activity using [gamma-33P]ATP as substrate at 1 uM; in short: as §1
# [6] = biological target: Ribosomal protein S6 kinase beta-1 (Homo sapiens) (UniProt P23443); experiment: Inhibition of recombinant S6K1 (unknown origin) assessed as residual activity using [gamma-33P]ATP as substrate at 1 uM
# In short: (§3)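 Kinase panel screen with each compound at 1 µM, in duplicate. Reactions were started with [γ-33P]ATP (800 cpm/pmol) at 5, 20 or 50 µM, chosen per enzyme to be at or below its ATP Km. Reactions were stopped with phosphoric acid and spotted onto P81 filters. Results are given as residual kinase activity.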
# [7] = biological target: Fibroblast growth factor receptor 1 (Homo sapiens) (UniProt P11362); experiment: Inhibition of recombinant FGF-R1 (unknown origin) assessed as residual activity using [gamma-33P]ATP as substrate at 1 uM; in short: as §1
# Chain of Fibroblast growth factor receptor 1 (Homo sapiens) (P11362 22-822 limits assumed): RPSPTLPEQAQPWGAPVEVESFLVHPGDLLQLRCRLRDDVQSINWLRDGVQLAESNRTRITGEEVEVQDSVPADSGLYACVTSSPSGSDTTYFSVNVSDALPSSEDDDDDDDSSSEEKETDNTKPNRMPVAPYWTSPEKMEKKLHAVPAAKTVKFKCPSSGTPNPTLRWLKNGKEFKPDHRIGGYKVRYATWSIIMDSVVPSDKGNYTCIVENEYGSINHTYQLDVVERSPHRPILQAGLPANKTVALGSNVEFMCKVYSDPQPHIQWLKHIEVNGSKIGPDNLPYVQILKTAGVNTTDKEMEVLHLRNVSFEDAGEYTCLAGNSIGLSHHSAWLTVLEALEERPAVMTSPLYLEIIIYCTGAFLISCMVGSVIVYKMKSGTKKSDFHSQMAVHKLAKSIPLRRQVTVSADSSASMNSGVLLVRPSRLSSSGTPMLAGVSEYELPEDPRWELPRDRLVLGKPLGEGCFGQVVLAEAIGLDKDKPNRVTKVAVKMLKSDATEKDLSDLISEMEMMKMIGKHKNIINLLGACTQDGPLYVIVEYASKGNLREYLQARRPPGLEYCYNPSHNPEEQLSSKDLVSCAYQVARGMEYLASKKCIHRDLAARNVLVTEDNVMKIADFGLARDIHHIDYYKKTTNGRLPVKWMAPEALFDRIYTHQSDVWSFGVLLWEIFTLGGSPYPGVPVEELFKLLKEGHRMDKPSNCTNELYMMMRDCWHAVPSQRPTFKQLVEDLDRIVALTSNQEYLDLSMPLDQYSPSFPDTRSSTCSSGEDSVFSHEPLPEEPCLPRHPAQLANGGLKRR
# [8] = biological target: Serine/threonine-protein kinase BRSK1 (Homo sapiens) (UniProt Q8TDC3); experiment: Inhibition of recombinant BRSK1 (unknown origin) assessed as residual activity using [gamma-33P]ATP as substrate at 1 uM; in short: as §1
# [9] = biological target: Serine/threonine-protein kinase PAK 5 (Homo sapiens) (UniProt Q9P286); experiment: Inhibition of recombinant PAK5 (unknown origin) assessed as residual activity using [gamma-33P]ATP as substrate at 1 uM
# Chain of Serine/threonine-protein kinase PAK 5 (Homo sapiens) (Q9P286 whole entry, looked up): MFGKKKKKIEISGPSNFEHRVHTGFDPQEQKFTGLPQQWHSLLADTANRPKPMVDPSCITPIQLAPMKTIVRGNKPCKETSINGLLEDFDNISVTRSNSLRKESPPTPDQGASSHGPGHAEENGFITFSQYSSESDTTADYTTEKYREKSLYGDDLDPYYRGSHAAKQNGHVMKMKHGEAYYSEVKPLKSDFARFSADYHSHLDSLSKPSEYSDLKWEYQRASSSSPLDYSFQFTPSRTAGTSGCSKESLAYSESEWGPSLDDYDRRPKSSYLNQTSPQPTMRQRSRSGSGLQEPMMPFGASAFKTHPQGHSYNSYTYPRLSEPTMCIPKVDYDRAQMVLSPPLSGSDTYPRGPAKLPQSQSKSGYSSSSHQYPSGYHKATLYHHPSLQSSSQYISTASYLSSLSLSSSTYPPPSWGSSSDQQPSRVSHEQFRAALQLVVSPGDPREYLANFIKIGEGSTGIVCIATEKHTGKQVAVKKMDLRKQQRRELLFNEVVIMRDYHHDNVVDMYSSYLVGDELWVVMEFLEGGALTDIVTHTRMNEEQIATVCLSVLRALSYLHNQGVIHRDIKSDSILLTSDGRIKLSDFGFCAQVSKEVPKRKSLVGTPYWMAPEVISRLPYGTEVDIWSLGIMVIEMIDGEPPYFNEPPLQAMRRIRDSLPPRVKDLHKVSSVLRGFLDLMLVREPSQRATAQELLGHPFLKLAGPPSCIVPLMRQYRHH
# [10] = biological target: Eukaryotic translation initiation factor 2-alpha kinase 3 (Homo sapiens) (UniProt Q9NZJ5); experiment: Inhibition of recombinant EIF2AK3 (unknown origin) assessed as residual activity using [gamma-33P]ATP as substrate at 1 uM; in short: as §1
# [11] = biological target: Aurora kinase B (Homo sapiens) (UniProt Q96GD4); experiment: Inhibition of recombinant AURB (unknown origin) assessed as residual activity using [gamma-33P]ATP as substrate at 1 uM; in short: as §1
# [12] = biological target: Myosin light chain kinase, smooth muscle (Homo sapiens) (UniProt Q15746); experiment: Inhibition of recombinant SMMLCK (unknown origin) assessed as residual activity using [gamma-33P]ATP as substrate at 1 uM; in short: as §3
# [13] = biological target: Serine/threonine-protein kinase pim-1 (Homo sapiens) (UniProt P11309); experiment: Inhibition of recombinant PIM1 (unknown origin) assessed as residual activity using [gamma-33P]ATP as substrate at 1 uM; in short: as §2
# Chain of Serine/threonine-protein kinase pim-1 (Homo sapiens) (P11309 whole entry, looked up): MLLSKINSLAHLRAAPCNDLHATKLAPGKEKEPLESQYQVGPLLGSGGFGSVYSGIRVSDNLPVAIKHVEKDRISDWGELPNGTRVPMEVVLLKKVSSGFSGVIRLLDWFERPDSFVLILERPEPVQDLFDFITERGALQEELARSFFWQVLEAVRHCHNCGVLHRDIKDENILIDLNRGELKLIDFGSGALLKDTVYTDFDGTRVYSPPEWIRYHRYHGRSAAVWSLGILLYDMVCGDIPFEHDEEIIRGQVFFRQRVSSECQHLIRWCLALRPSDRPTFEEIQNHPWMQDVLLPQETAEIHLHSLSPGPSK
# [14] = biological target: Serine/threonine-protein kinase PLK1 (Homo sapiens) (UniProt P53350); experiment: Inhibition of recombinant PLK1 (unknown origin) assessed as residual activity using [gamma-33P]ATP as substrate at 1 uM; in short: as §2
# Chain of Serine/threonine-protein kinase PLK1 (Homo sapiens) (P53350 whole entry): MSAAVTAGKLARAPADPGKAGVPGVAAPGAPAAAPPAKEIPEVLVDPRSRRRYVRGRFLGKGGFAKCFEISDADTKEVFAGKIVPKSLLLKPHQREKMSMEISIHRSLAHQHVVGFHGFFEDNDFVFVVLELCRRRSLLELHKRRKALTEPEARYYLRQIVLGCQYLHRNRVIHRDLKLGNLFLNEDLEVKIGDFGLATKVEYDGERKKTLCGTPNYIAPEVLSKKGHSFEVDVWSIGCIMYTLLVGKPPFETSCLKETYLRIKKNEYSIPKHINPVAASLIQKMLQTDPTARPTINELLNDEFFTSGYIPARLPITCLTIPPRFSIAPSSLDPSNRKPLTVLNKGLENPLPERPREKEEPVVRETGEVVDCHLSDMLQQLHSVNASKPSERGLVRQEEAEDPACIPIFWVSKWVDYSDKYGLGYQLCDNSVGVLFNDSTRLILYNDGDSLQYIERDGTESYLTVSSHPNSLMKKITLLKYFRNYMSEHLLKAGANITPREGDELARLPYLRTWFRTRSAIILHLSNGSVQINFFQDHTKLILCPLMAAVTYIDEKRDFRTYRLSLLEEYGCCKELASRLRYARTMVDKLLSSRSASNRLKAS
# [15] = biological target: Serine/threonine-protein kinase Nek2 (Homo sapiens) (UniProt P51955); experiment: Inhibition of recombinant NEK2a (unknown origin) assessed as residual activity using [gamma-33P]ATP as substrate at 1 uM; in short: as §2
# [16] = biological target: Ephrin type-A receptor 4 (Homo sapiens) (UniProt P54764); experiment: Inhibition of recombinant EPH-A4 (unknown origin) assessed as residual activity using [gamma-33P]ATP as substrate at 1 uM; in short: as §1
# [17] = biological target: Serine/threonine-protein kinase TAO1 (Homo sapiens) (UniProt Q7L7X3); experiment: Inhibition of recombinant TAO1 (unknown origin) assessed as residual activity using [gamma-33P]ATP as substrate at 1 uM; in short: as §3
# Chain of Serine/threonine-protein kinase TAO1 (Homo sapiens) (Q7L7X3 whole entry): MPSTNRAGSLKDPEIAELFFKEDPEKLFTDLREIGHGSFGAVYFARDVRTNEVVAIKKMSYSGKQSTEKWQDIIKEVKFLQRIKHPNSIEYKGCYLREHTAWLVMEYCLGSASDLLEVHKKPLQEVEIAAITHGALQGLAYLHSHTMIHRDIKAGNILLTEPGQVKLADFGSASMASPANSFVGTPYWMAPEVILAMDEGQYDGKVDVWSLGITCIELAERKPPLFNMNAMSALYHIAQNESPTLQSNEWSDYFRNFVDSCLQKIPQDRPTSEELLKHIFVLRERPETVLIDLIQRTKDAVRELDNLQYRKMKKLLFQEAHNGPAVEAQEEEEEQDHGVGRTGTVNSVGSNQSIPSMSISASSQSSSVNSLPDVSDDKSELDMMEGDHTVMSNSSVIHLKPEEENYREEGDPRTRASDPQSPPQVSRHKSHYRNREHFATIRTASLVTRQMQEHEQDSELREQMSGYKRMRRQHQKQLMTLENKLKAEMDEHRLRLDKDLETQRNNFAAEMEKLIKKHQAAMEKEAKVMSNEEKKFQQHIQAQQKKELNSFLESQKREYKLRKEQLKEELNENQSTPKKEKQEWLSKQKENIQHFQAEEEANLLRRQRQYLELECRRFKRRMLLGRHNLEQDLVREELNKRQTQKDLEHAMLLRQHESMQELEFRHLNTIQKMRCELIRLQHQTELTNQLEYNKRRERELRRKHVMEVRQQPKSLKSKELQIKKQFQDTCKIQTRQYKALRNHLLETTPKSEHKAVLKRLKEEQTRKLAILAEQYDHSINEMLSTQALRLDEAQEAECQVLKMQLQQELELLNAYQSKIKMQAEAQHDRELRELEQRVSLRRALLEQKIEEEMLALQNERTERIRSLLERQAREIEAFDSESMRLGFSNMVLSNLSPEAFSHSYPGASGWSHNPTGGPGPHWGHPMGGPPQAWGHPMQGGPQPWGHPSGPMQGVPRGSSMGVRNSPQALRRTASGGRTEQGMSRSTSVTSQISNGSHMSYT
# [18] = biological target: Cyclin-dependent kinase 2/cyclin E1 (Homo sapiens, UniProt P24941); experiment: Inhibition of recombinant CDK2/cyclin E (unknown origin) using histone H1 as substrate in presence of [gamma-33P]ATP; assay type: protein-complex assay
# [19] = biological target: Inhibitor of nuclear factor kappa-B kinase subunit epsilon (Homo sapiens) (UniProt Q14164); experiment: Inhibition of recombinant IKKepsilon (unknown origin) assessed as residual activity using [gamma-33P]ATP as substrate at 1 uM; in short: as §1
# Chain of Inhibitor of nuclear factor kappa-B kinase subunit epsilon (Homo sapiens) (Q14164 whole entry): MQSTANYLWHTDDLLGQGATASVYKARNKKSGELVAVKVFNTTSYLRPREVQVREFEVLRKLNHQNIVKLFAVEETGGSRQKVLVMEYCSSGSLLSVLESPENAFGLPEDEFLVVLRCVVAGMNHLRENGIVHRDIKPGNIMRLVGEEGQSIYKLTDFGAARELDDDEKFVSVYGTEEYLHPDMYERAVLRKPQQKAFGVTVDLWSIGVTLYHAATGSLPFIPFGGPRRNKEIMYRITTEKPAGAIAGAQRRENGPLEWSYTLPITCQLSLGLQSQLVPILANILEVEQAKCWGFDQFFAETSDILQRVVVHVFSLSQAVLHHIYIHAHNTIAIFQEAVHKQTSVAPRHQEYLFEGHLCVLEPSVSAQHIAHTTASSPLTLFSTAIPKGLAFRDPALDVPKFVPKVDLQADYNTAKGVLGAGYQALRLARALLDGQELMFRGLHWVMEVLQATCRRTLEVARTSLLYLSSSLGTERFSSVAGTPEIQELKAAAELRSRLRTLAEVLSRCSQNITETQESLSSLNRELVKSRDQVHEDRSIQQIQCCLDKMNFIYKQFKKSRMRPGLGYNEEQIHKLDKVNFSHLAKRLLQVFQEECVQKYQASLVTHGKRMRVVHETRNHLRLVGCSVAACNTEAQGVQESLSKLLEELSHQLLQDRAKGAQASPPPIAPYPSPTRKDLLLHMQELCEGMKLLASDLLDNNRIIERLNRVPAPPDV
# [20] = biological target: Serine/threonine-protein kinase Nek6 (Homo sapiens) (UniProt Q9HC98); experiment: Inhibition of recombinant NEK6 (unknown origin) assessed as residual activity using [gamma-33P]ATP as substrate at 1 uM; in short: as §2
# [21] = biological target: Tyrosine-protein kinase ZAP-70 (Homo sapiens) (UniProt P43403); experiment: Inhibition of recombinant ZAP70 (unknown origin) assessed as residual activity using [gamma-33P]ATP as substrate at 1 uM; in short: as §3
# [22] = biological target: Serine/threonine-protein kinase PAK 4 (Homo sapiens) (UniProt O96013); experiment: Inhibition of recombinant PAK4 (unknown origin) assessed as residual activity using [gamma-33P]ATP as substrate at 1 uM; in short: as §2
# [23] = biological target: Mitogen-activated protein kinase kinase kinase kinase 2 (Homo sapiens) (UniProt Q12851); experiment: Inhibition of recombinant GCK (unknown origin) assessed as residual activity using [gamma-33P]ATP as substrate at 1 uM; in short: as §1
# [24] = biological target: Serine/threonine-protein kinase PAK 6 (Homo sapiens) (UniProt Q9NQU5); experiment: Inhibition of recombinant PAK6 (unknown origin) assessed as residual activity using [gamma-33P]ATP as substrate at 1 uM; in short: as §2
# [25] = biological target: Tyrosine-protein kinase CSK (Homo sapiens) (UniProt P41240); experiment: Inhibition of recombinant CSK (unknown origin) assessed as residual activity using [gamma-33P]ATP as substrate at 1 uM; in short: as §1
# Chain of Tyrosine-protein kinase CSK (Homo sapiens) (P41240 2-450 limits assumed): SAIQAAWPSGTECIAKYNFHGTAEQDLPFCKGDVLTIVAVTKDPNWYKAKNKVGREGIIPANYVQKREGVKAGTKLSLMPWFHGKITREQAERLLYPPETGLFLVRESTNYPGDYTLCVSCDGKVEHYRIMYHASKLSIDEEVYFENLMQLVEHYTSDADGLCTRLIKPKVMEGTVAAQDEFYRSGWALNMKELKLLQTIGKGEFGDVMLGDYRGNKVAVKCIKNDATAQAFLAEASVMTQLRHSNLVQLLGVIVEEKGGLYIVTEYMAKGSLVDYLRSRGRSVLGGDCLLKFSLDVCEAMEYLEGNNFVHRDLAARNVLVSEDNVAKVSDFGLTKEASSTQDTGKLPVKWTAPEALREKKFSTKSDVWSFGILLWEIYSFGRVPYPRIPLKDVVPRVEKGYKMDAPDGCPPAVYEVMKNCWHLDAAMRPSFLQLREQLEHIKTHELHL
# [26] = biological target: 5'-AMP-activated protein kinase catalytic subunit alpha-2 (Homo sapiens) (UniProt P54646); experiment: Inhibition of recombinant AMPK (unknown origin) assessed as residual activity using [gamma-33P]ATP as substrate at 1 uM; in short: as §1
SMILES,Activity [1] [%],Activity [2] [%],Activity [3] [%],Activity [4] [%],Activity (Homo sapiens) [%],Activity [5] [%],Activity [6] [%],Activity [7] [%],Activity [8] [%],Activity [9] [%],Activity [10] [%],Activity [11] [%],Activity [12] [%],Activity [13] [%],Activity [14] [%],Activity [15] [%],Activity [16] [%],Activity [17] [%],IC50 [18] [nM],Activity [19] [%],also measured
CC[C@@H](CO)Nc1nc(NC(=N)N)c2ncn(C(C)C)c2n1,76,28,84,38,21,1,36,5,45,15,11,70,32,71,108,57,41,9,37,52,Activity [20]: 85%; Activity [21]: 109%; Activity [22]: 12%; Activity [23]: 10%; Activity [24]: 17%; Activity [25]: 59%; Activity [26]: 22%
CC[C@H](CO)Nc1nc(NC(=N)N)c2ncn(C(C)C)c2n1,74,41,85,45,15,1,49,4,44,18,17,47,49,85,108,73,22,9,140,66,Activity [20]: 95%; Activity [21]: 86%; Activity [22]: 15%; Activity [23]: 15%; Activity [24]: 26%; Activity [25]: 58%; Activity [26]: 29%
